Only some compounds are listed: those with a hit (about 2.4% of all), similar ones and a draw of the others.
HIV Env fusion: inhibitors of HIV-1 Env-driven cell-cell fusion, primary screen, HeLa-JRFL effector, CEM21 target cells, luciferase | inhibition, % at 12.3 µM | 1.1% of 360,000 active | AID 651610, 2012;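 active = mean replicate inhibition score of at least 50 and every replicate individually at or above 50; inconclusive = only one of the two criteria met; inactive = mean below 50 and not all replicates reaching 50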;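 note: 0% = plate neutral controls and 100% = maraviroc near 300 nM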
miR-122 sensor: miR-122 Renilla sensor signal increase in Huh7, primary screen, miR-122 inhibitor project, cell-based, single point, plate reader. Huh7 miR-122 Renilla luciferase sensor, 48 h; neutral wells = 0, positive control = 100. 0.3% of 340,000 active. AID 602342, 2012. activation (reporter increase), % at 12.5 µM;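 active = mean replicate activation score at least 90 and every replicate individually at or above 90; inconclusive = only one of the two criteria met; inactive = neither criterion met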;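 note: higher luciferase means less miR-122 activity so hits act as miR-122 inhibitors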
Cneo AK release: Cryptococcus neoformans cell lysis inducers, primary screen, AK release luminescence, single concentration. 0.2% of 360,000 active. C. neoformans lysis, adenylate kinase release luminescence, 4 h; normalised: neutral wells 0, clomiphene wells 100. lysis activity, % at 15 µM;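 active = mean lysis activity across replicates of at least 80%, whatever share of replicates individually reach that level; inactive = mean lysis activity below 80%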
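Assay system: Cryptococcus neoformans yeast cells / Dosing: single-point compound dose / Timing: 4 h at 37 °C static, read 1 h later / Measured by: luminescence of released adenylate kinase using an AK detection reagent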
dFosB activator: activators of delta FosB homodimer, primary screen, biochemical, fluorescence polarization, TAMRA-CDK5 oligo, single point | 0.99% of 340,000 active | Protein FosB (Mus musculus), P13346 | purified delta FosB; percent of positive-control signal above neutral wells | activation, % at 25 µM;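 active = mean activation above about 17%, with every replicate also reaching it, limit read from the data, passing the limit was not always enough; inconclusive = only one of the two conditions met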
GSIS activator: GLuc luminescence reporter in INS-1E cells, primary screen for activators of glucose-dependent secretion of insulin; AID 743287, 2014; 0.61% of 370,000 active; activation, % at 16.6 µM; INS-1E GLuc reporter insulin secretion, 2-3 h;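 active = lowest replicate activation of at least 40%, so every replicate reaches that level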;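 note: 0% = median of neutral control wells and 100% = median of IBMX positive control wells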
Rtt109 HAT inh: inhibitors of C. albicans Rtt109/Vps75 HAT, primary screen, biochemical, ThioGlo CoA-SH fluorescence, plate reader | purified Rtt109/Vps75, 4 h | 0.16% of 330,000 active | Histone acetyltransferase RTT109 (Candida albicans (strain SC5314 / ATCC MYA-2876)), … | inhibition, % at 34.9 µM;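 active = inhibition of at least 50% in every replicate; inconclusive = best replicate reaches 50% inhibition but some replicates fall short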
Target sequence (Q5AAJ8 whole entry, looked up): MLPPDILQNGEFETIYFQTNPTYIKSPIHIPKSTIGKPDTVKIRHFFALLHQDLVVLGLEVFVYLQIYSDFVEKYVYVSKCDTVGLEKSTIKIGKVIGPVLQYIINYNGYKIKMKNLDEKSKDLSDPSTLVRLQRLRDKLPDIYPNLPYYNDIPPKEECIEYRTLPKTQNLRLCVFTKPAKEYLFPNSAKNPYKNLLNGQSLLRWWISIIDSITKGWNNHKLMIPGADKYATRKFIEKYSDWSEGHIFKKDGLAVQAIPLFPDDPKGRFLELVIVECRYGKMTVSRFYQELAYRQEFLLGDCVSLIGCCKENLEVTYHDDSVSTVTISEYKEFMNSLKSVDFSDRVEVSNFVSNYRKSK
The depositor's hits bear a star; [ ] = remark or other dose.

COc1ccc(C(=O)OCC(=O)c2c(N)n(C)c(=O)n(C)c2=O)c(OC)c1OC was read as HIV Env fusion 3.4, miR-122 sensor 12.2, Cneo AK release 4.8, dFosB activator -2.6, GSIS activator 45.2* and Rtt109 HAT inh -2.9.
`C[C@H](C(=O)N(C)C[C@@H]1OCc2ccccc2-c2ccccc2C(=O)N([C@H](C)CO)C[C@@H]1C)c1ccccc1` gave HIV Env fusion 57.4*[16.7 µM] and GSIS activator -16.9.
Screening CO[C@H](CN(C)C(=O)c1ccccc1F)[C@H](C)CN([C@H](C)CO)S(=O)(=O)c1ccccc1 returned Cneo AK release -10.6 and GSIS activator 2.1.
Screening CCCN(C)C[C@H]1Oc2cc(C#C[C@@H](C)O)ccc2S(=O)(=O)N([C@H](C)CO)C[C@H]1C returned HIV Env fusion 0.9[16.7 µM], miR-122 sensor 2.1[16.7 µM], Cneo AK release -2.3 and GSIS activator 5.8.
COc1ccc2[nH]c3c(N4CCC(O)(c5cccc(C(F)(F)F)c5)CC4)ncnc3c2c1 was read as HIV Env fusion 100.1*, miR-122 sensor 14.5, Cneo AK release -4.3, dFosB activator 8.0 and Rtt109 HAT inh 15.7.
`O=S(=O)(NC[C@@H]1[C@@H](c2ccccc2)[C@H](CO)N1CC1CC1)c1ccccc1` gave miR-122 sensor 42.9[16.7 µM], Cneo AK release 107.2* and GSIS activator 2.6.
`CC(C)OC(=O)Cn1cc(C#N)c2ccccc21` gave HIV Env fusion -2.3, dFosB activator -5.2, GSIS activator -9.4 and Rtt109 HAT inh 1.4.
`CCC(O)(CC)C(=O)NN(C(=O)CCl)c1ccccc1` gave HIV Env fusion 61.4*, dFosB activator 7.5, GSIS activator 16.7 and Rtt109 HAT inh 3.4.
C=CCn1c(SCC(=O)N2CCN(c3ccccc3)CC2)nnc1-c1ccco1 was read as HIV Env fusion 19.9, miR-122 sensor -5.6, Cneo AK release 0.0, dFosB activator -0.5, GSIS activator 3.0 and Rtt109 HAT inh 8.7.
CO[C@@H]1CN(C)C(=O)c2ccc(NS(C)(=O)=O)cc2OC[C@@H](C)N(CC2CCCCC2)C[C@H]1C was read as HIV Env fusion -2.7[16.7 µM] and GSIS activator -10.6.
CCOC(=O)CN1CCCc2nc(-c3ccc(OC)cc3)ccc21 was read as HIV Env fusion -45.7.
For CN(C)C(=O)c1ccc(-c2ccc(C3[C@@H]4CN(C(=O)Cc5ccccc5)C[C@H]3N4)cc2)cc1 (stereo not given in full) the results were GSIS activator 2.8.
O=c1oc(-c2ccccc2F)nc2scc(-c3ccccc3)c12 was read as HIV Env fusion 63.9*, miR-122 sensor 7.0 and Cneo AK release -6.3.
For CCOc1ccc(CCNC(=O)COc2cccc(-n3cnnn3)c2)cc1OCC the results were HIV Env fusion 0.7, miR-122 sensor -0.8, Cneo AK release -0.1, dFosB activator -12.4, GSIS activator 44.1* and Rtt109 HAT inh -7.7.
`COc1ccc(S(=O)(=O)/N=C2/C=CC(=O)C(C)=C2C)cc1` gave miR-122 sensor 1.2, Cneo AK release -0.5, dFosB activator -8.7 and Rtt109 HAT inh 0.6.
Cc1ccc(Nc2nc(N)c([N+](=O)[O-])c(NCc3ccco3)n2)cc1 was read as HIV Env fusion -37.7, dFosB activator 8.2, GSIS activator 44.6 and Rtt109 HAT inh -3.1.
For COc1cc(C)c(C)cc1S(=O)(=O)N1CCCCC1c1cccnc1 (stereo not given) the results were miR-122 sensor 5.6, Cneo AK release -0.7, dFosB activator -7.6, GSIS activator 57.1* and Rtt109 HAT inh -3.6.
Screening COc1cccc(-c2ccc([C@@H]3[C@H]4CN(C(=O)c5ccncc5)CC(=O)N4[C@H]3CO)cc2)c1 returned GSIS activator 16.4.
C=CCn1c(SCC(=O)c2cccs2)nc2sc(CC)cc2c1=O was read as HIV Env fusion 88.3*, miR-122 sensor 1.4, Cneo AK release 0.4, dFosB activator -8.9 and Rtt109 HAT inh -3.1.
Screening Cc1ccc(S(=O)(=O)N(C)C[C@@H]2OCCCC[C@@H](C)Oc3ccc(NS(=O)(=O)c4ccccc4)cc3C(=O)N([C@@H](C)CO)C[C@@H]2C)cc1 returned HIV Env fusion -30.5[16.7 µM], miR-122 sensor 13.8[16.7 µM], Cneo AK release -0.1 and GSIS activator 0.8.
Screening CCC(=O)Nc1ccc2c(c1)OC[C@H](C)N(C(=O)Cc1cccnc1)C[C@H](C)[C@@H](OC)CN(C)C2=O returned GSIS activator 16.5.
CCCCOc1ccccc1C1CC(=O)NC2=C1C(=O)CCC2 (stereo not given) was read as miR-122 sensor 108.6*, Cneo AK release 0.6, dFosB activator -9.7 and Rtt109 HAT inh 2.4.
Screening CCS(=O)(=O)Nc1ccc2c(c1)C(=O)N(C)C[C@H](OC)[C@@H](C)CN(C(=O)C1CCC1)[C@H](C)CO2 returned HIV Env fusion 61.0*[16.7 µM], Cneo AK release -10.8 and GSIS activator 3.6.
O=C(N[C@H]1CC[C@H](CCNS(=O)(=O)c2ccc(F)cc2)O[C@H]1CO)c1cnccn1 was read as HIV Env fusion 15.7[16.7 µM], Cneo AK release -1.7 and GSIS activator 15.9.
Screening CC(=O)C1=C(C)N(Cc2ccc(Cl)cc2)C(=S)NC1c1ccc(Cl)cc1 (stereo not given) returned HIV Env fusion 60.1* and GSIS activator -32.4.
Screening O=C(Nc1ccc2c(c1)CCC2)C1CCN(c2c3c(nc4ncnn24)CCC3)CC1 returned HIV Env fusion 96.4*, miR-122 sensor -4.8, Cneo AK release -1.7, dFosB activator -12.1, GSIS activator -31.8 and Rtt109 HAT inh 12.0.
For CCS(=O)(=O)Nc1ccc2c(c1)C(=O)N(C)C[C@@H](OC)[C@H](C)CN(C(=O)C1CCC1)[C@@H](C)CO2 the results were HIV Env fusion -1.2[16.7 µM], Cneo AK release -4.3 and GSIS activator -3.0.
For O=C(NC1CCCc2ccccc21)C1CCN(c2c3c(nc4ncnn24)CCC3)CC1 (stereo not given) the results were miR-122 sensor 1.1, dFosB activator -5.4, GSIS activator -7.0 and Rtt109 HAT inh 26.1.
